# Measurements reported in ChEMBL document CHEMBL4814064, “Azetidinimines as a novel series of non-covalent broad-spectrum inhibitors of β-lactamases with submicromolar activities against carbapenemases KPC-2 (class A), NDM-1 (class B) and OXA-48 (class D)” (Eur J Med Chem, 2021).
# What was measured:
# [1] = Inhibition of NDM-1 (unknown origin) expressed in Escherichia coli BL21 (DE3) incubated for 3 mins by spectrophotometric analysis; set-up: species or system Bacteria
# Summary of the method: (§1)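 NDM-1 (1 nM, His-tagged, expressed in E. coli BL21(DE3) with 1 mM IPTG for 3 h at 37 °C, purified, kept with 50 µM ZnSO4). Run in 100 mM phosphate pH 7 with 50 µM ZnSO4, 3 min enzyme–inhibitor preincubation, then 100 µM imipenem. Initial rates at 297 nm over 600 s, 25 °C. Triplicate seven-point IC50 converted to Ki (Cheng–Prusoff); percent inhibition at 10 µM.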
# Bacteria [2] = experiment: Inhibition of NDM-1 (unknown origin) expressed in Escherichia coli BL21 (DE3) at 10 uM incubated for 3 mins by spectrophotometric analysis relative to control; summary of the method: as §1
# [3] = target: Class A carbapenemase KPC-2 (Escherichia coli, UniProt A8DS27); experiment: Inhibition of KPC-2 (unknown origin) expressed in Escherichia coli BL21 (DE3) incubated for 3 mins by spectrophotometric analysis
# Summary of the method: (§2)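 Preincubated 3 min with inhibitor in 100 mM phosphate pH 7. Imipenem 100 µM; hydrolysis followed at 297 nm for 600 s at 25 °C. IC50 from seven concentrations in triplicate; Ki by Cheng–Prusoff. Percent inhibition read at 10 µM.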
# Bacteria [4] = experiment: Inhibition of OXA-48 (unknown origin) expressed in Escherichia coli BL21 (DE3) at 10 uM incubated for 3 mins by spectrophotometric analysis relative to control
# Summary of the method: (§3)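 OXA-48 at 5.8 nM (His-tagged, expressed in BL21(DE3), purified in K2SO4 buffers) in 100 mM phosphate pH 7 plus 50 mM NaHCO3. Inhibitor preincubated 3 min; substrate 100 µM imipenem; initial velocities at 297 nm, 600 s, 25 °C. Seven inhibitor concentrations in triplicate give IC50, converted to Ki by Cheng–Prusoff; percent inhibition at 10 µM.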
# [5] = target: Class A carbapenemase KPC-2 (Escherichia coli) (UniProt A8DS27); experiment: Inhibition of KPC-2 (unknown origin) expressed in Escherichia coli BL21 (DE3) at 10 uM incubated for 3 mins by spectrophotometric analysis relative to control; summary of the method: as §2
# [6] = Inhibition of OXA-48 (unknown origin) expressed in Escherichia coli BL21 (DE3) incubated for 3 mins by spectrophotometric analysis; set-up: species or system Bacteria; summary of the method: as §3
SMILES,IC50 [1] [nM],inhibition (Bacteria [2]) [%],Ki ([3]; read-out: Ki) [nM],inhibition (Bacteria [4]) [%],inhibition [5] [%],Ki [3],Ki ([1]; read-out: Ki) [nM],Ki [6],Ki [1],Ki ([6]; read-out: Ki) [nM]
COc1ccc(N2/C(=N/c3ccccc3)C[C@@H]2c2ccccc2)cc1,< 5000,95,,,,,,,,
COc1ccc(N2/C(=N/c3ccccc3)C[C@H]2c2ccccc2)cc1,< 5000,95,,,,,,,,
OCc1ccc(N2/C(=N/c3ccc(I)cc3)CC2c2ccc(Cl)cc2Cl)cc1 (racemic),,> 50,3890,,> 50,,1300,Not Active,,
COc1cccc(N2/C(=N/c3ccccc3)CC2c2ccccc2)c1 (racemic),,> 50,3600,28,> 50,,650,,,
Ic1ccc(N2/C(=N/c3ccccc3)CC2c2ccccc2)cc1 (racemic),,> 50,,,,,1900,,,
c1ccc(/N=C2\CC(c3ccccc3)N2c2ccc3c(c2)OCCO3)cc1 (racemic),,> 50,3600,37,> 50,,730,,,
c1ccc(/N=C2\CC(c3ccccc3)N2c2ccc3c(c2)OCO3)cc1 (racemic),,> 50,,,,Not Active,2390,Not Active,,
COc1cc(N2/C(=N/c3ccccc3)CC2c2ccccc2)cc(OC)c1OC (racemic),,,,,,Not Active,,Not Active,Not Active,
O=C(O)c1ccc(N2/C(=N/c3ccc(I)cc3)CC2c2ccc(Cl)cc2Cl)cc1 (racemic),,> 50,4150,,> 50,,35,Not Active,,
Oc1ccc(N2/C(=N/c3ccccc3)CC2c2ccccc2)cc1 (racemic),,> 50,,26,45,,360,,,
COc1ccc(N2/C(=N/c3ccccc3)CC2c2ccccc2)cc1 (racemic),,90,3600,,> 50,,1000,Not Active,,
COc1ccc(N2/C(=N/c3ccc(I)cc3)CC2c2cc(Cl)cc(Cl)c2)cc1 (racemic),,> 50,,> 50,42,,2040,,,530
CSc1ccc(N2/C(=N/c3ccccc3)CC2c2ccccc2)cc1 (racemic),,> 50,,,50,,< 500,Not Active,,
COc1ccc(N2/C(=N/c3ccccc3)CC2c2ccc3ccccc3c2)cc1 (racemic),,> 50,2200,> 50,> 50,,1000,,,1300
CCOc1ccc(N2/C(=N/c3ccccc3)CC2c2ccccc2)cc1 (racemic),,> 50,1400,45,> 50,,1000,,,
CCOc1ccc(N2/C(=N/c3ccccc3)CC2c2ccc3ccccc3c2)cc1 (racemic),,> 50,,,,,2400,,,
c1ccc(/N=C2\CC(c3ccccc3)N2c2ccccc2)cc1 (racemic),,> 50,2410,> 50,> 50,,4620,,,800
c1ccc(COc2ccc(N3/C(=N/c4ccccc4)CC3c3ccccc3)cc2)cc1 (racemic),,> 50,1150,31,> 50,,200,,,
COc1ccc(N2/C(=N/c3ccccc3)CC2c2cc(Cl)cc(Cl)c2)cc1 (racemic),,> 50,1400,20,> 50,,1000,,,
COc1ccc(N2/C(=N/c3ccccc3)CC2c2cccnc2)cc1 (racemic),,,,,,Not Active,,Not Active,Not Active,
COc1ccc(N2/C(=N/c3ccccc3)CC2c2ccccc2)cc1OC (racemic),,> 50,,,,Not Active,2400,Not Active,,

# The next lines start with results.
IC50 [1] [nM],inhibition (Bacteria [2]) [%],Ki ([3]; read-out: Ki) [nM],inhibition (Bacteria [4]) [%],inhibition [5] [%],Ki [3],SMILES,Ki ([1]; read-out: Ki) [nM],Ki [6],Ki [1],Ki ([6]; read-out: Ki) [nM]
,> 50,1930,27,> 50,,COc1ccc(N2/C(=N/c3ccc(Cl)cc3)CC2c2ccc(Cl)cc2)cc1 (racemic),240,,,
,> 50,,31,,Not Active,COc1ccc(/N=C2\CC(c3ccc(Cl)cc3)N2c2ccc(OC)cc2)cc1 (racemic),860,,,
,> 50,6040,> 50,> 50,,COc1ccc(N2/C(=N/c3ccc(C(F)(F)F)cc3)CC2c2ccc(Cl)cc2Cl)cc1 (racemic),370,,,640
,,,,,Not Active,COc1ccc(N2/C(=N/c3ccccc3)CC2c2ccc(F)cc2)cc1 (racemic),,,Not Active,
,> 50,1550,> 50,> 50,,COc1ccc(N2/C(=N/c3ccc(Br)cc3)CC2c2ccc(Cl)cc2)cc1 (racemic),300,,,840
,> 50,1960,30,> 50,,CCOc1ccc(N2/C(=N/c3ccc(Cl)cc3)CC2c2ccc3ccccc3c2)cc1 (racemic),270,,,
,> 50,2360,32,> 50,,COc1ccc(N2/C(=N/c3ccc(C(F)(F)F)cc3)CC2c2ccc(Cl)cc2)cc1 (racemic),320,,,
,> 50,1580,> 50,> 50,,COc1ccc(N2/C(=N/c3ccc(I)cc3)CC2c2ccc3ccccc3c2)cc1 (racemic),230,,,850
,> 50,,,,Not Active,COc1ccc(C2C/C(=N\c3ccccc3)N2c2ccc(OC)cc2)cc1 (racemic),2400,Not Active,,
,> 50,,46,30,,COc1ccc(N2/C(=N/c3ccc(Br)cc3)CC2c2ccc(Cl)cc2Cl)cc1 (racemic),580,,,
,> 50,5230,> 50,> 50,,COc1ccc(N2/C(=N/c3ccc(Br)cc3)CC2c2ccc3ccccc3c2)cc1 (racemic),520,,,390
,> 50,,,,Not Active,COc1ccc(N2/C(=N/c3ccccc3)CC2c2ccc(Cl)cc2)cc1 (racemic),1000,Not Active,,
,> 50,1770,> 50,> 50,,COc1ccc(N2/C(=N/c3ccc(I)cc3)CC2c2ccc(Cl)cc2)cc1 (racemic),330,,,830
,> 50,3940,18,> 50,,COc1ccc(N2/C(=N/c3ccc(Cl)cc3)CC2c2ccc3ccccc3c2)cc1 (racemic),730,,,
,> 50,730,33,> 50,,COc1ccc(N2/C(=N/c3ccccc3)CC2c2ccc(I)cc2)cc1 (racemic),490,,,
